Reference: PubChem BioAssay AID588419 (The Scripps Research Institute Molecular Screening Center, 2011)
Calls of active or inactive are those of the source.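 Rule for the calls: active = IC50 at or below 1000 nM for PAD4 enzyme inhibition; inactive = IC50 above 1000 nM.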

Target: Protein-arginine deiminase type-4 (Homo sapiens) (UniProt Q9UM07)
Test: recombinant human PAD4 inhibitors – biochemical, BAEE substrate, citrulline absorbance, 0-6 µM range, late-stage follow-up (AID 588419)
Conditions: recombinant PAD4, BAEE citrulline colorimetric absorbance
In short: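 assay system = recombinant PAD4 | buffer or medium = Tris-HCl pH 7.6, CaCl2, DTT | reagent = 10 mM BAEE | compound dosing = Seven-point compound series spanning 0 to 6 µM | incubation = 15 min preincubation plus 15 min reaction, 37 °C | measured by = absorbance at 540 nm | read-out basis = IC50 from citrulline formation, quantified via citrulline standard curve | replication = duplicate dose-response curves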

Sequence of Protein-arginine deiminase type-4 (Homo sapiens) (Q9UM07 whole entry, looked up): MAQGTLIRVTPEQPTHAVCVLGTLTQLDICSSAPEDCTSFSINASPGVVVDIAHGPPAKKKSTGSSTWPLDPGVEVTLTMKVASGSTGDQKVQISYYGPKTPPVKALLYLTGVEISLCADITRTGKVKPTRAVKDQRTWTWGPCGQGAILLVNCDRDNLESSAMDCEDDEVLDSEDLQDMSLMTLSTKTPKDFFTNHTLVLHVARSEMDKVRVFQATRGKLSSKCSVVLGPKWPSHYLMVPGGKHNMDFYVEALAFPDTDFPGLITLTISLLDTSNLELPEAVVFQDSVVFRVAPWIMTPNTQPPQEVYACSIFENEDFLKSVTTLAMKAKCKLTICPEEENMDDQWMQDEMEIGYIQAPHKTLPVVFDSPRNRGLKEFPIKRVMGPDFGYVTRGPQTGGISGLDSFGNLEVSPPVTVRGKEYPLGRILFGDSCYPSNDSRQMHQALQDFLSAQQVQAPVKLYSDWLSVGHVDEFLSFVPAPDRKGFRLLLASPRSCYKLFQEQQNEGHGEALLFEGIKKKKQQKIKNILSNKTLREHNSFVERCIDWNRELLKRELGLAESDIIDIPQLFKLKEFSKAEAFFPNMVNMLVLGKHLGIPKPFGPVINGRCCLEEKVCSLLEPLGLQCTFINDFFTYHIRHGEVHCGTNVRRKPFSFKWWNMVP

IC50: inactive
Structure (SMILES): COC1=C(I)C(=O)c2nc(C#N)ccc2C1=O
